# Test results published in PMC11105966 (Journal of medicinal chemistry, 2024).
# Values joined by “and” are separate entries in the source; they are usually repeats but may differ in a detail not shown here. Equal values may be shown once. Read-outs that look alike come from different tables or passages of the source.
# Legend:
# [1] = system: mouse primary hepatocytes; test: MTT cytotoxicity assay, mouse primary hepatocytes; format: cell-based; settings: for IC50: Mus musculus, Hepatocyte; for toxicity in mouse primary hepatocytes: up to 1000 nM
# Method in brief: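 Primary hepatocytes were isolated by collagenase perfusion from an adult female CD-1 mouse. They were maintained in M199 medium with 10% FBS at 37°C, 5% CO2.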
# [2] = Stability in human plasma; format: in vitro ADME; settings: Fig S2
# [3] = Full pharmacokinetic profile, IV and oral, CD-1 mice; format: in vivo; settings: male, CD-1, mouse, plasma; for Cmax: po, 10 mg/kg
# Method in brief: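 Male mice, 6 weeks, n=3 per route. Test compound in 20% DMSO, 16% PEG, 4% dextrose in PBS: IV 1 mg/kg (0.5 mg/mL) or oral gavage 10 mg/kg (1 mg/mL). 10 μL blood taken from 2 or 15 min to 48 h. Plasma measured by LC-MS/MS against 0.5–1000 ng/mL calibration standards with four QC levels. Non-compartmental extravascular PK fit.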
# Water solubility = format: physicochemical
# Percentage of free drug = format: in vitro ADME
# [4] = biological target: DNA-bound ER/SRC-3/P300 complex (Homo sapiens, UniProt Q9Y6Q9); test: Biotinylated ERE pull-down assay; format: biochemical
# DNA-bound ER/SRC-3/P300 complex, sequence (Q9Y6Q9 whole entry, one chain of several): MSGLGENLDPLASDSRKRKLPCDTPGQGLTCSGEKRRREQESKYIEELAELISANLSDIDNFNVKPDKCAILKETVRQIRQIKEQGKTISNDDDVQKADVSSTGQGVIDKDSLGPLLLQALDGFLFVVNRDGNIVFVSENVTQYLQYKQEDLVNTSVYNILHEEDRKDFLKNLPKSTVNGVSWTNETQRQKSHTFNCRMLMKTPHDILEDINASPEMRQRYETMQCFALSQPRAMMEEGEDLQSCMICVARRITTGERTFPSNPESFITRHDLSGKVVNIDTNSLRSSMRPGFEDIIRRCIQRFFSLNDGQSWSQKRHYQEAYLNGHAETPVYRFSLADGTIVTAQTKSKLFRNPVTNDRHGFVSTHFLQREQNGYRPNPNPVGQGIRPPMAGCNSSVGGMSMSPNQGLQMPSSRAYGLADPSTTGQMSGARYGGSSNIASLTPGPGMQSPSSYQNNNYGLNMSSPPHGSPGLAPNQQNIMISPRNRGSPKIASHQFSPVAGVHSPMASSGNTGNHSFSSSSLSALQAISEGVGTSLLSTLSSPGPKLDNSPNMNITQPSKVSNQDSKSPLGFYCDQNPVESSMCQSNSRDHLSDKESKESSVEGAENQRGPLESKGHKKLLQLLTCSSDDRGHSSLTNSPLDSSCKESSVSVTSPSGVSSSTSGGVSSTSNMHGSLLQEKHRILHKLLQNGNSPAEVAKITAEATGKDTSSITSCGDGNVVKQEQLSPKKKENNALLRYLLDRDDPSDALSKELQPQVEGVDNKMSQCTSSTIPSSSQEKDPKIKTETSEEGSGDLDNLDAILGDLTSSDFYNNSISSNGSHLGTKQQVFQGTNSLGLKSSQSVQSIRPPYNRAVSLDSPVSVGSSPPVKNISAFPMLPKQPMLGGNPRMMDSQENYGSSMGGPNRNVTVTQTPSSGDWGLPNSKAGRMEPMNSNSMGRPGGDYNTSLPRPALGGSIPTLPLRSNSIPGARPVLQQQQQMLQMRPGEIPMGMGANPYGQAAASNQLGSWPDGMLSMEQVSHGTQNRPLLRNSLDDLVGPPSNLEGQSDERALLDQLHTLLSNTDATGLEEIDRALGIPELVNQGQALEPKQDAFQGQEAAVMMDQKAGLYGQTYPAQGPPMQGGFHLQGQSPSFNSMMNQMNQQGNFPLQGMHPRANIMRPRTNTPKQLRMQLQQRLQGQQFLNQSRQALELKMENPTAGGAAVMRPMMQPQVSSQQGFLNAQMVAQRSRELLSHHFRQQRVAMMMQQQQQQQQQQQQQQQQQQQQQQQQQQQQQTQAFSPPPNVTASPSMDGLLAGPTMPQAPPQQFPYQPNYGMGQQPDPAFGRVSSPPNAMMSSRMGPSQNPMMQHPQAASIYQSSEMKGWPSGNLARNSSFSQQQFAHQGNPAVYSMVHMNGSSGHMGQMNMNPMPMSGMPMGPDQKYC
# Method in brief: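 Baculovirus-expressed, affinity-purified His-SRC-3-flag was incubated with test compound or vehicle for 30 min on ice, 0.1 μg protein. Then 0.1 μg recombinant ERα and His-p300 and an ERE-containing DNA oligo were added with 1 μM 17-β estradiol for 1 h on ice. The ER complex was pulled down and bound SRC-3 and p300 quantified by western blot.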
# PANC-1-shSRC-3.1 cells = test: MTT viability, SRC-3 knock-down cells shSRC-3.1; format: cell-based, human; settings: PANC-1 shSRC-3.1 and shSRC-3.2 vs control/parental cells
# Method in brief: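 SRC-3 was stably knocked down in PANC-1 cells with lentiviral shRNAs (shSRC-3.1, shSRC-3.2; shCtrl control), and SRC-3 levels were checked by western blot. Cells were treated with varying doses of test compound for 72 h and viability read by MTT. The IC50 of knock-down cells was compared with that of control cells to give the fold change.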
# MDA-MB-468 cells = test: Wash-out experiment in MDA-MB-468 cell line; format: cell-based, human; settings: drug washed out with PBS, total incubation 72 h, MTT
# Method in brief: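 MDA-MB-468 cells were grown in RPMI 1640 with 5% FBS. They were exposed to test compound for varying durations, washed with PBS, and kept in culture to a total of 72 h. Viability was read by MTT, and EC50 and EC90 were derived for each exposure time.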
# [5] = system: 78 targets, including GPCRs, ion channel, receptors, kinase, enzymes and transporters; test: SafetyScreen panel against 78 targets; settings: at 10 μM
# Method in brief: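 Commercial off-target safety panel covering GPCR (calcium flux agonist/antagonist, cAMP), ion channel (hERG blocker) and non-kinase enzyme assays. Test compound was screened at 10 μM, with RC50 values determined for interacting targets.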
# hERG = hERG (Homo sapiens, UniProt Q12809); format: cell-based
# hERG, sequence (Q12809 whole entry): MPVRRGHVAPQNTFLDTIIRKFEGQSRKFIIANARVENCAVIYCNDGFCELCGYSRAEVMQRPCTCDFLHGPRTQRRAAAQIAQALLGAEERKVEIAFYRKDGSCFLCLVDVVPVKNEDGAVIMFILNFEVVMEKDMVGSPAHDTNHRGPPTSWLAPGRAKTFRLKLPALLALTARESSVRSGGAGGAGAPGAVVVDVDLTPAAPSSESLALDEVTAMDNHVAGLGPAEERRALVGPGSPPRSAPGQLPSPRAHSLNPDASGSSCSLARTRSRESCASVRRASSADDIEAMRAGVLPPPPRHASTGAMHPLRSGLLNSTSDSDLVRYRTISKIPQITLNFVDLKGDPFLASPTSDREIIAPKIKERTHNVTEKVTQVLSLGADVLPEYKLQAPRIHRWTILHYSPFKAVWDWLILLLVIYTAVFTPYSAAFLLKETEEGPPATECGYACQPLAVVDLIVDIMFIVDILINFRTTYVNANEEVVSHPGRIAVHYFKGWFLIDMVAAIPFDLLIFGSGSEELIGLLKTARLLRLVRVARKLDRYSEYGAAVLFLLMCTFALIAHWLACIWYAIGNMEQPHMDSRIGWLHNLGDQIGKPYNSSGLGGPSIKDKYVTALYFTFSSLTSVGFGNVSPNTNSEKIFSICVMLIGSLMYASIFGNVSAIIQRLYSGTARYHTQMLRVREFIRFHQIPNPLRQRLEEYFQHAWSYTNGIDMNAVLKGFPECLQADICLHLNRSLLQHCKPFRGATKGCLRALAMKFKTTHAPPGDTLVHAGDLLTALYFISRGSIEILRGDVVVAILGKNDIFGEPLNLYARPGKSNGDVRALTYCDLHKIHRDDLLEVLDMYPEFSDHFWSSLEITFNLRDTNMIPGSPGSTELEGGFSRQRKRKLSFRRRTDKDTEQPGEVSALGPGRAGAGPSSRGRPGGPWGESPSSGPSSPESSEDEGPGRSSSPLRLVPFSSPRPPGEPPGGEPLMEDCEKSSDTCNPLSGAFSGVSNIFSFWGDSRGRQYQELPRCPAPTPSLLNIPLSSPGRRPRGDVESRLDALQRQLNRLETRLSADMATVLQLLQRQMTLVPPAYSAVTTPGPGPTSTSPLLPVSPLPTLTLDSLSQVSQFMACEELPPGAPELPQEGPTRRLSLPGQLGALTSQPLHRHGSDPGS
# [6] = system: prostate cancer PDX organoids; test: Inhibition assay in prostate cancer PDX organoids; format: cell-based, human; settings: 2 weeks treatment
# Method in brief: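 Tumors grown in SCID mice were digested with collagenase I and III to single cells. 20000 cells were embedded in collagen gel, set 20 min at 37°C, then cultured overnight at 37°C, 5% CO2. Test compound or vehicle given for 14 days, at least 5 wells per dose. Organoids imaged and counted on day 14; Student t test.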
# Panc-1-Luc cells = test: Orthotopic Panc-1 PDAC mouse model; format: in vivo, SCID mice; settings: 10 mg/kg i.p. once per day, 8 weeks, orthotopic PDAC mice
# Method in brief: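 0.5×10^6 Panc-1-Luc cells were implanted orthotopically in the pancreas of male SCID mice aged 8 weeks. Mice were randomized by luciferase imaging (n=5 per group). From day 8, test compound 10 mg/kg i.p. or vehicle was given daily. Luciferase imaging and body weight were recorded weekly; tumors harvested at day 63.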
# AR-PDX tumor cells 118b = test: Intra-femoral bone metastasis mouse model of prostate cancer; format: in vivo, SCID mice; settings: 10 mg/kg/day i.p., four weeks; for reduction in femur volume compared to vehicle: CT imaging
# Method in brief: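 1 × 10^5 AR-PDX 118b cells were injected […] into male SCID mice aged 8–9 weeks. Two weeks later, n=9 per group received vehicle or 10 mg/kg/day i.p. for 4 weeks; x-ray imaging every two weeks. Femurs were collected at the end. CT 3D reconstruction was done on 5 femurs per group, plus histology; tumor/femur area ratio. Left femur as negative control.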
# MCF7 cells = test: MTT cytotoxicity assay, MCF7 cells; format: cell-based, human
# Method in brief: (§1)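 Cells seeded at 4000–7000 per well in 10% FBS medium. Lines were grown at 37°C, 5% CO2: MCF-7, LM3–3, BT-20 and BT-474 in DMEM/10% FBS; MDA-MB-468 in RPMI 1640/5% FBS; SUM159PT in Ham's F-12/5% FBS with insulin and hydrocortisone. At 70–80% confluence, test compound was added at 0.2–1000 nM for 72 h, then MTT. Viability relative to untreated cells; IC50 from Hill-slope fit.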
# [7] = system: seven human cancer cell lines known to overexpress SRC-3; test: MTT cytotoxicity, panel of seven human cancer cell lines; format: cell-based; settings: read-out: IC50 values across the cancer cell lines
# Method in brief: as §1
# [8] = Maximum tolerated dose / tolerability in mice; format: in vivo
# LNCaP cells = test: LNCaP xenograft mouse model; format: in vivo, SCID mice
# Method in brief: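 1×10^7 LNCaP cells were implanted subcutaneously on both sides of the back of male SCID mice. Daily 10 mg/kg i.p. dosing or vehicle started 4 weeks after inoculation and ran for 4 weeks. Tumor size (length × width × width/2) measured weekly. Survival endpoint was tumor diameter of 3.0 cm. Ki67, cleaved caspase 3 and CD31 IHC on tumor sections at the end of treatment.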
# [9] = mice; cited from earlier work
# [10] = cytotoxicity to MCF7 cells, MTT assay, 72 h, mean of triplicate
compound,measurement,setting,value
"C/C(=N\N=c1/[nH]c2cc(F)c(F)cc2n1C)c1ccc(F)cn1 [SI-12, (E)-5,6-difluoro-2-(((E)-1-(5-fluoropyridin-2-yl)ethylidene)hydrazineylidene)-1-methyl-2,3-dihydro-1H-benzo[d]imidazole]",IC50,[1],> 1000 nM
same,toxicity in mouse primary hepatocytes,[1],did not observe any toxicity
same,stability in human plasma,[2],excellent stability
same,AUC(0-t),"[3]; iv, 1 mg/kg",2.31 µM·h
same,half-life,"[3]; iv, 1 mg/kg",22 h
same,Cmax,[3],2740 nM
same,solubility,Water solubility,3.8 µM
same,percentage of free drug,Percentage of free drug,2.2%
same,recruitment of SRC-3 and p300 in the ER complex,"[4]; at 0.15 μM, SRC-3 protein 0.13 μM",significantly decreased
same,fold reduction of potency in SRC-3 knock-down cells vs control cells,PANC-1-shSRC-3.1 cells,approximately 5 fold
same,fold reduction of potency in SRC-3 knock-down cells vs control cells,PANC-1-shSRC-3.1 cells; listed as SI-12 (6c),4.7 ~5.8 fold
same,treatment time sufficient to achieve maximal cytotoxicity,MDA-MB-468 cells,3 to 6 h
same,interactions with other targets of the panel,[5],minimal
same,hERG inhibition,hERG; at 10 μM,moderate hERG inhibition
same,formation and growth of organoids,[6],effectively suppressed
same,body weight,Panc-1-Luc cells,did not cause any mice body weight change
same,decrease of ratio of tumor area to femur area,AR-PDX tumor cells 118b,over 50%
same,reduction in femur volume compared to vehicle,AR-PDX tumor cells 118b,> 55%
"C/C(=N\NC1Oc2ccccc2N1C)c1ccc(F)cn1 (stereo not drawn) [8a, (E)-2-(2-(1-(5-fluoropyridin-2-yl)ethylidene)hydrazineyl)-3-methyl-2,3-dihydrobenzo[d]oxazole]",IC50,"MCF7 cells; Homo sapiens, MCF7, 72 h",> 1000 nM
same,effect on the ER complex,[4]; at 1.5 μM,did not affect the ER complex
"methyl 6-((E)-1-(((E)-5,6-dichloro-1-methyl-1,3-dihydro-2H-benzo[d]imidazol-2-ylidene)hydrazineylidene)ethyl)nicotinate [6f]",IC50,MCF7 cells; [10],2.9 nM
"C/C(=N\Nc1nc2cc(F)c(F)cc2n1C)c1ncccn1 [SI-10, (E)-5,6-difluoro-1-methyl-2-(((E)-1-(pyrimidin-2-yl)ethylidene)hydrazineylidene)-2,3-dihydro-1H-benzo[d]imidazole]",IC50,[1],> 1000 nM
same,toxicity in mouse primary hepatocytes,[1],did not observe any toxicity
same,IC50,[7],1 to 32 nM
same,stability in human plasma,[2],excellent stability
same,AUC(0-t),"[3]; iv, 1 mg/kg",0.29 µM·h
same,Cmax,[3],1140 nM
same,solubility,Water solubility,22.8 µM
same,percentage of free drug,Percentage of free drug,6.6%
same,hERG inhibition,hERG; at 30 μM,did not show appreciable hERG inhibition
same,body weight,"[8]; 50 mg/kg or 100 mg/kg, once per day, 4 weeks",did not cause any loss of body weight
same,acute tolerability,[8]; oral administration up to 100 mg/kg (highest dose tested),did not cause appreciable stress
same,mouse survival,"LNCaP cells; 10 mg/kg i.p. once per day, 3.0 cm tumor diameter endpoint",significantly prolonged
same,cleaved caspase 3 positive tumor cells,"LNCaP cells; IHC at end of treatment, vehicle 2%",Approximately 10%
same,Ki67 positive cells in tumors,"LNCaP cells; IHC at end of treatment, vehicle more than 50% positive",significantly lower
same,decrease of ratio of tumor area to femur area,AR-PDX tumor cells 118b,over 50%
same,reduction in femur volume compared to vehicle,AR-PDX tumor cells 118b,> 55%
1-(1-methyl-1H-benzo[d]imidazol-2-yl)-3-(pyridin-2-yl)-1H-pyrazol-5-ol [compound 12],IC50,MCF7 cells; [10],> 1000 nM
"6-((E)-1-(((E)-5,6-dichloro-1-methyl-1,3-dihydro-2H-benzo[d]imidazol-2-ylidene)hydrazineylidene)ethyl)nicotinamide [6g]",IC50,MCF7 cells; [10],2.7 nM
C/C(=N\Nc1nc2ccccc2n1C)c1ccccn1 [SI-2],plasma half-life,[9],1 h and ~ 1 h
"(E)-2-(2-(1-(5-fluoropyridin-2-yl)ethylidene)hydrazineyl)-3-methyl-2,3-dihydrobenzo[d]thiazole [8b]",IC50,MCF7 cells; [10],> 1000 nM
"6-((E)-1-(((E)-5,6-difluoro-1-methyl-1,3-dihydro-2H-benzo[d]imidazol-2-ylidene)hydrazineylidene)ethyl)-N-hydroxynicotinamide [6m]",IC50,MCF7 cells; [10],> 1000 nM
